From ChEMBL document CHEMBL4364260, “Discovery of Ziresovir as a Potent, Selective, and Orally Bioavailable Respiratory Syncytial Virus Fusion Protein Inhibitor” (J Med Chem, 2019)

Assays:
[1] = Half-life in Wistar-Han rat at 2 mg/kg, iv administered as single dose and measured up to 24 hrs by LC/MS/MS analysis; assay type: ADME, organism-based; settings: in vivo
Procedure, shortened: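 Male Wistar-Han rats, single dose, 2 mg/kg iv and 10 mg/kg po, run by standard procedures.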

[2] = Half-life in CD-1 mouse at 5 mg/kg, iv; assay type: ADME, organism-based; settings: in vivo
Procedure, shortened: (§1)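 Single-dose PK in CD-1 mice: 5 mg/kg iv, 50 mg/kg po. Dosed as a solution in 5% DMSO, 40% PEG400, 55% of 0.9% NaCl. Plasma CL, Vss, iv T1/2, AUC and F were derived.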

[3] = Antiviral activity against Human respiratory syncytial virus A strain Long infected in human Hep2 cells assessed as reduction in virus induced cytopathic effect in presence of 10% FBS after 5 days by CCK-8 assay; assay type: functional, cell-based; settings: HEp-2, 120 h
Procedure, shortened: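 HEp-2 cells seeded at 6000/well and infected the next day at MOI 0.02, a dose that gives about 90% CPE by day 5. Serial compound dilutions were present throughout, in standard medium with 10% FBS. Viability was read by CCK-8 at day 5, and EC50 is the concentration that cuts CPE by 50%.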

[4] = Volume of distribution at steady state in CD-1 mouse at 5 mg/kg, iv or 50 mg/kg, po; assay type: ADME, organism-based; settings: in vivo, read-out: Vdss; procedure, shortened: as §1

In the case of `Cc1ccc2nc(N3CCS(=O)(=O)c4ccccc4C3)nc(NCC3(N)COC3)c2c1` [ZIRESOVIR], the half-life [1] is reported as 72 min, the half-life [2] is reported as 24 min and the EC50 [3] is reported as 3 nM. For the same molecule, the EC90 [3] was 5 nM and the Vd [4] was 6.3 L/kg.
